Reference: ChEMBL document CHEMBL1629675, “Novel inhibitor of Plasmodium histone deacetylase that cures P. berghei-infected mice” (Antimicrob Agents Chemother, 2009)
The source made the active and inactive calls. The rule behind the calls is not given here.

Columns and labels:
[1] = system: Plasmodium falciparum; test: Inhibition of HDAC in Plasmodium falciparum 3D7 by fluorescent activity assay; assay type: organism-based
[2] = target: Histone deacetylase; test: Inhibition of human HDAC in HeLa cells by fluorescent activity assay; assay type: cell-based
[3] = system: Plasmodium falciparum; test: Antimalarial activity against Plasmodium falciparum 7G8 assessed as parasite growth inhibition after 48 hrs by standard growth inhibition assay; assay type: functional, organism-based
[4] = system: Plasmodium falciparum; test: Antimalarial activity against Plasmodium falciparum Dd2 assessed as parasite growth inhibition after 48 hrs by standard growth inhibition assay; assay type: functional, organism-based
[5] = system: Plasmodium falciparum; test: Antimalarial activity against Plasmodium falciparum FCR3 assessed as parasite growth inhibition after 48 hrs by standard growth inhibition assay; assay type: functional, FCR-3/Gambia
[6] = system: Plasmodium falciparum; test: Antimalarial activity against chloroquine-sensitive Plasmodium falciparum 3D7 assessed as parasite growth inhibition after 48 hrs by standard growth inhibition assay; assay type: functional, organism-based
[7] = system: Plasmodium falciparum; test: Antimalarial activity against Plasmodium falciparum HB3 assessed as parasite growth inhibition after 48 hrs by standard growth inhibition assay; assay type: functional, organism-based
[8] = system: Plasmodium falciparum; test: Antimalarial activity against sPlasmodium falciparum VS/1 assessed as parasite growth inhibition after 48 hrs by standard growth inhibition assay; assay type: functional
[9] = system: Plasmodium falciparum; test: Antimalarial activity against chloroquine-resistant Plasmodium falciparum FCB1 assessed as parasite growth inhibition after 48 hrs by standard growth inhibition assay; assay type: functional, organism-based, FcB1/Columbia
In short: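 Ring-stage cultures of P. falciparum (3D7, FCB1) in RBCs, 2% hematocrit, at 1% parasitemia, incubated 48 h at 37°C in 90% N2/5% O2/5% CO2 with compound; 0.1% Me2SO control, uninfected-RBC background. Parasitemia counted by FACS on 100,000 Sybr green-stained cells; accepted only if controls grew ≥3-fold. Growth inhibition from background-corrected ratio to control. Triplicate, repeated at least twice.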

[10] = system: Plasmodium falciparum; test: Antimalarial activity against Plasmodium falciparum 3D7 assessed as parasite regrowth measured after 3 days of compound withdrawal at 2.5 nM by standard growth inhibition assay; assay type: functional, organism-based
In short: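 Synchronized 3D7 cultures were exposed to 2.5 nM drug, continuously or over a limited interval, and then the drug was removed. Parasitemia was measured by FACS of Sybr green-stained cells every 12 h for 4 days. Growth inhibition was calculated against 0.1% Me2SO-treated controls. Representative of three experiments.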

[11] = system: Plasmodium berghei; test: Antimalarial activity against Plasmodium berghei infected in mouse assessed as decrease in decline in hematocrit rate at 0.5 mg/kg, […] as splited dose compound with drawn on day 4 measured on day 8; assay type: functional, organism-based; design: dose 0.5 mg/kg
In short: (§1)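 ICR mice (five per group) infected intraperitoneally with 10^6 P. berghei NK56 parasites from a donor mouse, then dosed intraperitoneally with 0, 0.05, 0.5, 5 or 50 mg/kg/day split into two doses for 4 days. Parasitemia was read from Giemsa-stained tail-blood thin smears on day 4 (1,500 cells, two microscopists), with Sybr green confirming negative slides. Parasitemia and hematocrit were taken every 4 days over 6 weeks.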

[12] = system: Plasmodium berghei; test: Antimalarial activity against Plasmodium berghei infected in mouse assessed as decrease in decline in hematocrit rate at 50 mg/kg, […] as splited dose compound with drawn on day 4 measured after 6 weeks; assay type: functional, organism-based; design: dose 50 mg/kg; in short: as §1
[13] = system: Plasmodium berghei; test: Antimalarial activity against Plasmodium berghei infected in mouse assessed as decrease in parasites in blood at 0.05 mg/kg, ip administered as splited dose measured on day 4
[14] = system: Plasmodium berghei; test: Antimalarial activity against Plasmodium berghei infected in mouse assessed as decrease in parasites in blood at 5 mg/kg, ip administered as splited dose measured on day 4 relative to control
[15] = system: Plasmodium berghei; test: Antimalarial activity against Plasmodium berghei infected in mouse assessed as decrease in parasites in blood at 0.5 mg/kg, ip administered as splited dose measured on day 4 relative to control
[16] = system: Plasmodium berghei; test: Antimalarial activity against Plasmodium berghei infected in mouse assessed as decrease in parasites in blood at 5 mg/kg, ip administered as splited dose compound with drawn on day 4 measured on day 20
[17] = system: Plasmodium berghei; test: Antimalarial activity against Plasmodium berghei infected in mouse assessed as decrease in parasites in blood at 0.5 mg/kg, ip administered as splited dose compound with drawn on day 4 measured on day 8
[18] = system: Plasmodium berghei; test: Antimalarial activity against Plasmodium berghei infected in mouse assessed as decrease in parasites in blood at 50 mg/kg, ip administered as splited dose compound with drawn on day 4 measured after 6 weeks
[19] = system: Plasmodium falciparum; test: Antimalarial activity against Plasmodium falciparum 3D7 trophozoites assessed as parasite growth inhibition at […] nM measured at end of the experiment by standard growth inhibition assay; assay type: functional
[20] = system: Plasmodium falciparum; test: Antimalarial activity against Plasmodium falciparum 3D7 schizonts assessed as parasite growth inhibition at […] nM measured at end of the experiment by standard growth inhibition assay; assay type: functional
[21] = system: Plasmodium falciparum; test: Antimalarial activity against Plasmodium falciparum 3D7 rings assessed as parasite growth inhibition at […] nM measured at end of the experiment by standard growth inhibition assay; assay type: functional
[22] = system: Mus musculus; test: Toxicity in ICR mouse assessed as death after 5 days at 0.5 to 100 mg/kg, iv once daily; assay type: organism-based; design: dose 0.5-100 mg/kg, route intravenous; conditions: in vivo, 120 h
[23] = system: Mus musculus; test: Toxicity in ICR mouse assessed as death after 14 days at 5 to 100 mg/kg, iv once daily; assay type: organism-based; design: dose 5-100 mg/kg, route intravenous; conditions: in vivo, 336 h
[24] = system: Mus musculus; test: Toxicity in ICR mouse assessed as clinical signs of distress after 5 days at 0.5 to 100 mg/kg, iv once daily; assay type: organism-based; design: dose 0.5-100 mg/kg, route intravenous; conditions: in vivo, 120 h
[25] = system: Mus musculus; test: Toxicity in ICR mouse assessed as clinical signs of distress after 14 days at 5 to 100 mg/kg, iv once daily; assay type: organism-based; design: dose 5-100 mg/kg, route intravenous; conditions: in vivo, 336 h
[26] = system: Mus musculus; test: Toxicity in ICR mouse assessed as mild increase in erythroid mass after 5 days at 0.5 to 50 mg/kg, iv once daily; assay type: organism-based, Erythrocyte; design: dose 0.5-50 mg/kg, route intravenous; conditions: in vivo, 120 h
[27] = system: Mus musculus; test: Toxicity in ICR mouse assessed as mild increase in erythroid mass after 14 days at 5 to 50 mg/kg, iv once daily; assay type: organism-based, Erythrocyte; design: dose 5-50 mg/kg, route intravenous; conditions: in vivo, 336 h
[28] = system: Mus musculus; test: Toxicity in ICR mouse assessed as moderate increase in erythroid mass after 5 days at 0.5 to 100 mg/kg, iv once daily; assay type: organism-based, Erythrocyte; design: dose 0.5-100 mg/kg, route intravenous; conditions: in vivo, 120 h
[29] = system: Mus musculus; test: Toxicity in ICR mouse assessed as moderate increase in erythroid mass after 14 days at 5 to 50 mg/kg, iv once daily; assay type: organism-based, Erythrocyte; design: dose 5-50 mg/kg, route intravenous; conditions: in vivo, 336 h
[30] = system: Mus musculus; test: Toxicity in ICR mouse assessed as severe increase in erythroid mass after 5 days at 0.5 to 100 mg/kg, iv once daily; assay type: organism-based, Erythrocyte; design: dose 0.5-100 mg/kg, route intravenous; conditions: in vivo, 120 h
[31] = system: Mus musculus; test: Toxicity in ICR mouse assessed as severe increase in erythroid mass after 14 days at 5 to 100 mg/kg, iv once daily; assay type: organism-based, Erythrocyte; design: dose 5-100 mg/kg, route intravenous; conditions: in vivo, 336 h
[32] = system: Plasmodium berghei; test: Antimalarial activity against Plasmodium berghei infected in iv dosed mouse assessed as decrease in parasites in blood; assay type: functional, organism-based; conditions: in the assay text read “ip dosed” for “iv dosed”; in short: as §1
[33] = system: Plasmodium berghei; test: Antimalarial activity against Plasmodium berghei infected in mouse assessed as mouse survival days at 0.5 mg/kg, […] as splited dose measured on day 4 relative to control; assay type: functional
In short: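 P. berghei NK56 blood from donor ICR mice (≥10% parasitemia), diluted in PBS; 10^6 parasites given ip to groups of five ICR mice. Treatment started simultaneously: ip, 0, 0.05, 0.5, 5 or 50 mg/kg/day in two daily doses for 4 days. Mice monitored up to 6 weeks or until death; survival counted from treatment start; paired Student t test.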

[34] = system: Plasmodium falciparum; test: Antimalarial activity against Plasmodium falciparum 3D7 rings assessed as parasite growth inhibition at […] nM after 14 hrs by standard growth inhibition assay; conditions: 3D7, 14 h
[35] = system: Plasmodium falciparum; test: Antimalarial activity against Plasmodium falciparum 3D7 schizonts assessed as parasite growth inhibition at […] nM after 14 hrs by standard growth inhibition assay; conditions: 3D7, 14 h
[36] = system: Plasmodium falciparum; test: Antimalarial activity against Plasmodium falciparum 3D7 trophozoites assessed as parasite growth inhibition at […] nM after 14 hrs by standard growth inhibition assay; conditions: 3D7, 14 h
[37] = Plasmodium falciparum, 7G8, 48 h
[38] = Plasmodium falciparum, Dd2, 48 h
[39] = Plasmodium falciparum, 3D7, 48 h
[40] = Plasmodium falciparum, HB3, 48 h
[41] = Plasmodium falciparum, VS/1, 48 h
[42] = Plasmodium falciparum, FcB1/Columbia, 48 h
[43] = Plasmodium falciparum, FCR-3/Gambia, 48 h

Cl.Nc1cccc(-c2csc(NC(=O)CCCCCCC(=O)NO)n2)c1
IC50 [1]: 50 nM
IC50 [2]: 7.6 nM
IC50 [3]: 10 nM
IC50 [4]: 12 nM
IC50 [5]: 22 nM
IC50 [6]: 30 nM
IC50 [7]: 20 nM
IC50 [8]: 23 nM
IC50 [9]: 15 nM

O=C(CCCCCCC(=O)Nc1nc(-c2ccccc2)cs1)NO
IC50 ([1]; Plasmodium falciparum, 3D7): 30 nM
IC50 [2]: 6.6 nM
IC50 [3, 37]: 8 nM
IC50 [4, 38]: 6 nM
IC50 [6, 39]: 15 nM
IC50 [7, 40]: 7 nM
IC50 [8, 41]: 6 nM
IC50 [9, 42]: 6 nM

N[C@@H](Cc1ccccc1)C(=O)Nc1ccccc1-c1ccc(NC(=O)CCCCCCC(=O)NO)cc1
IC50 ([1]; Plasmodium falciparum, 3D7): 449 nM
IC50 [3, 37]: 160 nM
IC50 [4, 38]: 170 nM
IC50 [5, 43]: 150 nM
IC50 [6, 39]: 220 nM
IC50 [7, 40]: 180 nM
IC50 [8, 41]: 175 nM
IC50 [9, 42]: 95 nM

O=C(CCCCCCC(=O)Nc1ccc(-c2ccccc2)cc1)NO
IC50 ([1]; Plasmodium falciparum, 3D7): 60 nM
IC50 [3, 37]: 100 nM
IC50 [4, 38]: 85 nM
IC50 [5, 43]: 115 nM
IC50 [6, 39]: 129 nM
IC50 [7, 40]: 110 nM
IC50 [8, 41]: 115 nM
IC50 [9, 42]: 80 nM

Nc1cccc(-c2csc(NC(=O)CCCCCCC(=O)NO)n2)c1 [listing 1 of 2 here]
Activity [10]: Active
Activity [11]: Active
Activity [12]: Active
Activity [13]: inactive
Activity [14]: Active
Activity [15]: Active
Activity [16]: inactive
Activity [17]: inactive
Activity [18]: Active

O=C(CCCCCC(=O)Nc1cccc2cccnc12)NS
IC50 ([1]; Plasmodium falciparum, 3D7): 4560 nM
IC50 [2]: 44 nM
IC50 [3, 37]: 5550 nM
IC50 [4, 38]: 7550 nM
IC50 [5, 43]: 6750 nM
IC50 [6, 39]: 9750 nM
IC50 [7, 40]: 8990 nM
IC50 [8, 41]: 9910 nM
IC50 [9, 42]: 6780 nM

Nc1cccc(-c2csc(NC(=O)CCCCCCC(=O)NO)n2)c1 [listing 2 of 2 here]
IC50 [1]: 0.23 nM
IC50 [2]: 3.9 nM
IC50 [3]: 0.4 nM
IC50 [8]: 1 nM
inhibition at 0.00125 µM [19]: 25%
inhibition at 0.00125 µM [20]: 20%
inhibition at 0.00125 µM [21]: < 5%
Activity [22]: Non-toxic
Activity [23]: Non-toxic
Activity [24]: Non-toxic
Activity [25]: Non-toxic
Activity [26]: Non-toxic
Activity [27]: Non-toxic
Activity [28]: Non-toxic
Activity [29]: Non-toxic
Activity [30]: Non-toxic
Activity [31]: Non-toxic
IC50 [32]: 0.5 mg/kg/day
Survival [33]: 23.6 days
inhibition at 0.00125 µM [34]: 15%
inhibition at 0.00125 µM [35]: 25%
inhibition at 0.00125 µM [36]: 35%

O=C(CCCCCCC(=O)NC12CC3CC(CC(C3)C1)C2)NO
IC50 ([1]; Plasmodium falciparum, 3D7): 658 nM
IC50 [2]: 420 nM
IC50 [3, 37]: 10000 nM
IC50 [5, 43]: 9580 nM
IC50 [6, 39]: 11000 nM
IC50 [7, 40]: 9550 nM
IC50 [8, 41]: 8120 nM
IC50 [9, 42]: 6550 nM
